Insulin prom act: TRM-6 insulin promoter activation; TRM-6 cells, insulin promoter eGFP reporter, imaging; plate-scaled: unstimulated 0, stimulated control 100; activation, % at 2 µM; hit rate 0.81% among 130,000; AID 1296;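 active = activation at 2 µM above a set limit, confirmed on inspection of the cell images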;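 note: share of cells whose green reporter signal exceeds an intensity cutoff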
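Test system: human fetal islet-derived TRM-6 cells with tamoxifen-inducible insulin promoter–eGFP reporter. Compound dosing: 2 µM final, single concentration. Incubation: tamoxifen pre-incubation 15 h overnight, then compound exposure 48 h at 37 °C. Signal: fixed-cell fluorescence microscopy, eGFP plus Hoechst.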
Active calls of the source: *. Many of the other results were omitted from the sample, so hits are more common in it than they were.

How did COCCNC(=O)COc1ccc(Br)cc1Cl do in these assays?
Insulin prom act: -6.7

How did Cc1nn(Cc2ccccc2)c(C)c1NC(=O)CCCn1nc([N+](=O)[O-])c(Cl)c1C do in these assays?
Insulin prom act: 0.0

Results for N#C/C(=C/c1cn(CC(=O)O)c2ccccc12)c1ccc(F)cc1 ?
Insulin prom act: -2.9

What do the screens show for `O=C(N=C1SCC(=O)N1c1ccccc1)c1ccco1`?
Insulin prom act: 7.0

What do the screens show for `O=[N+]([O-])c1cccc(-c2nc(NCc3ccccc3)c3ccccc3n2)c1`?
Insulin prom act: 322.2*

How did O=C(NC1CCCCC1)c1cc([N+](=O)[O-])ccc1N1CCCCC1 do in these assays?
Insulin prom act: 8.3

How did CC(Sc1nnnn1-c1ccccc1)C(=O)Nc1ccc(Cl)cn1 (stereo unspecified) do in these assays?
Insulin prom act: 7.9

How did CC(C)C(NC(=O)C12CC3CC(CC(C3)C1)C2)C(=O)N/N=C/C1=C(N2CCOCC2)C(=C\c2ccc([N+](=O)[O-])cc2)/CC1 (stereo unspecified) do in these assays?
Insulin prom act: 175.9

What do the screens show for `CS(=O)(=O)N(CCc1ccccc1)CC(=O)NCc1ccncc1`?
Insulin prom act: -5.7

What do the screens show for `O=S(=O)(c1ccc2nc(SCc3cccc(Cl)c3)[nH]c2c1)N1CCOCC1`?
Insulin prom act: -2.0

Results for Cc1[nH]nc2ncc(C(=O)c3ccccc3O)cc12 ?
Insulin prom act: -80.0

What do the screens show for `CCOC(=O)c1cc(C)n(Cc2ccc(OCC)c(OC)c2)c1C`?
Insulin prom act: 85.7*

How did COc1cccc(C2c3[nH]c4ccccc4c3CCN2C(=O)Cn2cncn2)c1OC (stereo unspecified) do in these assays?
Insulin prom act: -2.4

What do the screens show for `Cc1ccccc1Nc1nc2nonc2nc1N1CCOCC1`?
Insulin prom act: 0.0

Results for CC(C)NC(=O)Cn1c(=O)c2c(ncn2Cc2ccccc2)n(Cc2ccccc2)c1=O ?
Insulin prom act: -5.7

How did Cc1ccc(Oc2ncccc2COC(=O)Nc2ccccc2C)cc1 do in these assays?
Insulin prom act: 369.2*

What do the screens show for `CCCCN1C(=O)C2(NNc3ccccc3O2)c2ccccc21` (stereo unspecified)?
Insulin prom act: 170.0*

Results for CCOc1ccc2nc(NCCCNS(=O)(=O)c3ccc(F)cc3)c(C#N)cc2c1 ?
Insulin prom act: 106.3

What do the screens show for `Cc1c(C(C)NC(=O)Nc2ccc(F)cc2F)cnn1C` (stereo unspecified)?
Insulin prom act: 0.0

What do the screens show for `C=CCN(CC=C)CC(=O)Nc1ccc(S(N)(=O)=O)cc1`?
Insulin prom act: 5.3

What do the screens show for `Cc1[nH][nH]c(=O)c1C(c1cc2c(cc1Br)OCO2)c1c(C)[nH][nH]c1=O`?
Insulin prom act: -66.7

What do the screens show for `Cc1ccc(C(=O)O)cc1NC(=O)CN1C(=O)C2C3c4ccccc4C(Br)(c4ccccc43)C2C1=O` (stereo unspecified)?
Insulin prom act: 6.7

How did O=S(=O)(NC1CCCC1)c1cccc(S(=O)(=O)N2CCC(n3nnc4ccccc43)CC2)c1 do in these assays?
Insulin prom act: 157.1*

How did Clc1ccccc1-c1nnc2sc(-c3cccs3)nn12 do in these assays?
Insulin prom act: 0.0

Results for Cc1cccc(C)c1NS(=O)(=O)c1c(C)[nH]c(=O)[nH]c1=O ?
Insulin prom act: 3.2

What do the screens show for `COc1cc(/C=C2\C(=O)N(CCC#N)N=C2C)c(Br)cc1OC(C)C`?
Insulin prom act: -81.8

How did O=C(CCSc1nnc(-c2ccco2)o1)Nc1ccc(F)cc1 do in these assays?
Insulin prom act: -72.7

What do the screens show for `Cc1nccn1CC(O)Cn1c2ccccc2c2ccccc21` (stereo unspecified)?
Insulin prom act: 9.5

What do the screens show for `O=C(NCCc1cccs1)C1CC(c2ccc([N+](=O)[O-])cc2)=NO1` (stereo unspecified)?
Insulin prom act: -4.4

Results for Cc1cccc(N2CCN(C(=O)Cc3ccc(Br)cc3)CC2)c1C ?
Insulin prom act: 8.1

What do the screens show for `O=C(Cn1ncc(Cl)c(Cl)c1=O)c1ccc(Cl)cc1`?
Insulin prom act: 8.3

How did O=c1c(-c2nc3ccccc3s2)cccn1Cc1ccc(Cl)c(Cl)c1 do in these assays?
Insulin prom act: 6.7

Results for CCC(=O)/C=C1/Sc2ccccc2N1CC ?
Insulin prom act: 328.6

Results for CCn1c(NC)cc(=O)n(C)c1=O ?
Insulin prom act: 2.6

How did COc1ccc(-c2c(=O)n(OCc3ccccn3)c3ccccc3[n+]2[O-])cc1OC do in these assays?
Insulin prom act: -9.7

What do the screens show for `ClCC1NCC(c2ccccc2Cl)c2c1[nH]c1ccccc21` (stereo unspecified)?
Insulin prom act: 585.7*

What do the screens show for `Cc1ccccc1CSc1nc2c(c(=O)[nH]1)CCCC2`?
Insulin prom act: 3.8

How did C=CCn1c(SCCOc2ccc(OC)cc2)nnc1C(C)NC(=O)Cc1ccc(OC)cc1 (stereo unspecified) do in these assays?
Insulin prom act: 271.4

Results for COc1ccc(/C(N)=N/OC(=O)Oc2ccccc2)cc1OC ?
Insulin prom act: -1.5

How did Cc1cnc(C(=O)NCCc2ccc(S(=O)(=O)NC(=O)NC3CCCCC3)cc2)cn1 do in these assays?
Insulin prom act: 9.5

How did Cc1c(Br)c([N+](=O)[O-])nn1CC(=O)Nc1sc2c(c1C(=O)OC(C)C)CCCC2 do in these assays?
Insulin prom act: 9.3

Results for CCCn1c(=O)[nH]c(=O)c2c1nc(-c1ccc(OC(F)F)c(OC)c1)n2CCOC ?
Insulin prom act: -8.1

Results for Cc1ccc(OC(=O)C23CC4CC(CC(C4)C2)C3)c(C)n1 ?
Insulin prom act: 6.7

Results for CSCCC(NC(=O)c1ccco1)C(=O)OC(C)C(=O)NC(=O)NC1CCCCC1 (stereo unspecified) ?
Insulin prom act: -6.5

Results for Cc1oc(C(=O)O)cc1COc1ccc2c3c(c(=O)oc2c1)CCC3 ?
Insulin prom act: -3.3

What do the screens show for `Fc1ccccc1CN1CCCN(C(=S)Nc2cccc(Cl)c2)C1`?
Insulin prom act: -6.7

Results for CCn1ncc(Br)c1C(=O)Nc1ccc(F)c([N+](=O)[O-])c1 ?
Insulin prom act: 238.5

Results for Cc1cccc(-c2nnc(-c3cccc(NC(=O)Cc4cccs4)c3)o2)c1 ?
Insulin prom act: 4.2

What do the screens show for `O=C(c1ccc(Cl)cc1)c1c[nH]c(C(=O)NNc2cccc(Cl)n2)c1`?
Insulin prom act: 430.8*

What do the screens show for `Cc1ncc([N+](=O)[O-])n1CCOC(=O)Nc1ccc(Cl)c(Cl)c1`?
Insulin prom act: 0.0

What do the screens show for `COc1ccccc1Nc1cc(C(=O)N2CCc3ccccc3C2)c2ccccc2n1`?
Insulin prom act: 8.3

What do the screens show for `CC(C)c1ccc(/C=N/NC(=O)c2cccc(Cl)c2)cc1`?
Insulin prom act: 516.7*

What do the screens show for `CCSCc1nnc(SCC(=O)Nc2cccc(SC)c2)n1C`?
Insulin prom act: 425.0*

Results for Cc1ccc2cc(CN(CCO)Cc3nnnn3Cc3ccc(F)cc3)c(=O)[nH]c2c1 ?
Insulin prom act: 140.0*

What do the screens show for `Cc1cc(C(=O)CSc2nnnn2C)c(C)n1CCc1ccc(F)cc1`?
Insulin prom act: 125.8*

Results for COc1ccccc1NC(=O)CSc1nnc(-c2ccncc2)o1 ?
Insulin prom act: -6.9

What do the screens show for `Cc1cc(NS(=O)(=O)c2ccc(NC(=O)NC(C)(C(F)(F)F)C(F)(F)F)cc2)no1`?
Insulin prom act: -4.2

How did Cc1ccc(S(=O)(=O)NC(c2ccccc2)C(C)C(=O)n2nc(C)cc2C)cc1 (stereo unspecified) do in these assays?
Insulin prom act: 117.4*

Results for COc1ccc(CCNc2cc(=O)[nH]c(N)n2)cc1 ?
Insulin prom act: 615.4*

How did O=C(Nc1ccc(S(=O)(=O)N2CCCCC2)cc1)c1ccncc1 do in these assays?
Insulin prom act: 8.3

What do the screens show for `Cc1ncc([N+](=O)[O-])n1CC(=O)NCc1ccccc1`?
Insulin prom act: -6.7

Results for Cc1c(/C(O)=C2\C(=O)C(=O)N(CCN(C)C)C2c2cccs2)cnn1-c1ccccc1 (stereo unspecified) ?
Insulin prom act: -11.6
